Among the data in ChEMBL document CHEMBL1140992, “High throughput screening of potentially selective MMP-13 exosite inhibitors utilizing a triple-helical FRET substrate” (Bioorg Med Chem, 2009) are IC50 and Activity values, retold here.

The target in assay [1] is T1, Collagenase 3 (Homo sapiens, UniProt P45452). In words: Inhibition of human recombinant MMP13 expressed in Escherichia coli.
Assay [2] concerns the target Macrophage metalloelastase (Homo sapiens) (UniProt P39900). Briefly: Inhibition recombinant MMP12 at 100 uM. On the set-up: scale not given: the % may be the effect or the level left. The essentials:
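Recombinant MMP-12 was expressed directly in active form, with no zymogen activation step. Active concentration was determined by recombinant N-TIMP-1 titration, with Knight fSSP or NFF-3 as substrate.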

Assay [3] addresses Neutrophil collagenase (Homo sapiens) (UniProt P22894). In words: Inhibition recombinant MMP8 expressed in CHO-K1 cells at 100 uM. More on the design: scale not given: the % may be the effect or the level left. The format is cell-based. In short, it runs like this: (§1)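 Pro-enzyme (MMP-8 expressed in CHO-K1 cells; MMP-9 recombinant) was activated with 1 mM APMA for 1 h at 37 °C. Active enzyme concentration was determined by titration with recombinant N-TIMP-1, using Knight fSSP or NFF-3 substrate.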

Assay [4] has as its target Stromelysin-1 (Homo sapiens) (UniProt P08254). Briefly: Inhibition recombinant MMP3 at 100 uM. More on the design: scale not given: the % may be the effect or the level left. The essentials:
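ProMMP-3 was expressed in E. coli and folded from inclusion bodies. It was activated with 5 μg/mL chymotrypsin at 37 °C for 2 h, and chymotrypsin was then inactivated with 2 mM diisopropylfluorophosphate. Active concentration was set by N-TIMP-1 titration, with Knight fSSP or NFF-3 as substrate.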

Assay [5] has as its target Matrix metalloproteinase-9 (Homo sapiens) (UniProt P14780). Briefly: Inhibition recombinant MMP9 at 100 uM. More on the design: scale not given: the % may be the effect or the level left. The essentials:
as §1

Assay [6] has as its target 72 kDa type IV collagenase (Homo sapiens) (UniProt P08253). Briefly: Inhibition recombinant MMP2 at 100 uM. On the set-up: scale not given: the % may be the effect or the level left.
Assay [7] addresses T1, Collagenase 3. Briefly: Activity of human recombinant MMP13. On the set-up: concentration or dose not given beside the values. The essentials: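 Recombinant full-length human proMMP-13, activated with 1 mM APMA for 2 h at 37 °C and active-site titrated with N-TIMP-1. Run in 1536-well format in Tris·HCl pH 7.5, 100 mM NaCl, 10 mM CaCl2, 0.05% Brij-35, 0.3% DMSO. Triple-helical FRET substrate fTHP-15 (Mca/Dnp). Stopped with EDTA after 4 h at 25 °C; fluorescence read at ex 325/em 450 nm. Dose-response in triplicate, 10-point 1:3 dilutions from 40 μM; IC50 from four-parameter sigmoidal fit.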

The target in assay [8] is T2, Interstitial collagenase (Homo sapiens) (UniProt P03956).
T2 sequence (whole entry): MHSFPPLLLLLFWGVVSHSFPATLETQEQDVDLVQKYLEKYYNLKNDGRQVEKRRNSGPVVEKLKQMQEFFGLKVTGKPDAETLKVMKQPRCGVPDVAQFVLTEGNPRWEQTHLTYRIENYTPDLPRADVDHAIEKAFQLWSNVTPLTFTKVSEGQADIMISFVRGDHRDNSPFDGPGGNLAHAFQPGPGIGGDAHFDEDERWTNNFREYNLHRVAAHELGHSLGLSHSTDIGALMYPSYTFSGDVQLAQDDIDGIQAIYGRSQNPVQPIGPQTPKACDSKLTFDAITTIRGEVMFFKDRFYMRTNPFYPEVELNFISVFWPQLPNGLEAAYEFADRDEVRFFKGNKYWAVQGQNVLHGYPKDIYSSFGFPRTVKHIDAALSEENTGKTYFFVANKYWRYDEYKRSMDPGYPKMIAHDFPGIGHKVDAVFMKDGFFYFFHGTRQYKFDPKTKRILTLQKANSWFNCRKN
In words: Inhibition recombinant MMP1 at 100 uM. More on the design: scale not given: the % may be the effect or the level left. The essentials: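 Enzyme source: proMMP-1 expressed in E. coli and refolded from inclusion bodies. Activated with 1 mM APMA plus 0.1 equiv MMP-3(Δ248-460) for 6 h at 37 °C. The MMP-3 fragment was then removed by size-exclusion chromatography. Active enzyme was quantified by titration with recombinant N-TIMP-1, using Knight fSSP or NFF-3 as substrate.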

Neutrophil collagenase (Homo sapiens), sequence (P22894 101-467 limits assumed): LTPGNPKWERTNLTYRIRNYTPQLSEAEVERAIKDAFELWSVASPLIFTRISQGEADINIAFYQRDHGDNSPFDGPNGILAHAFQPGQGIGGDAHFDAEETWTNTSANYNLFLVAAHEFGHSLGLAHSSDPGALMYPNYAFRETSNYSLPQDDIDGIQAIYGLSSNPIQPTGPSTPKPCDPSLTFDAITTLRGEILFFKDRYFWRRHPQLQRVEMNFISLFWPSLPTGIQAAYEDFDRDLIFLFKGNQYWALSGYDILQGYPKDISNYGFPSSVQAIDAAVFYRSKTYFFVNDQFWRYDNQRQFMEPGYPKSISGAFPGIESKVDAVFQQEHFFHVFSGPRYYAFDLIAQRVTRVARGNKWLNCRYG
Matrix metalloproteinase-9 (Homo sapiens), sequence (P14780 whole entry): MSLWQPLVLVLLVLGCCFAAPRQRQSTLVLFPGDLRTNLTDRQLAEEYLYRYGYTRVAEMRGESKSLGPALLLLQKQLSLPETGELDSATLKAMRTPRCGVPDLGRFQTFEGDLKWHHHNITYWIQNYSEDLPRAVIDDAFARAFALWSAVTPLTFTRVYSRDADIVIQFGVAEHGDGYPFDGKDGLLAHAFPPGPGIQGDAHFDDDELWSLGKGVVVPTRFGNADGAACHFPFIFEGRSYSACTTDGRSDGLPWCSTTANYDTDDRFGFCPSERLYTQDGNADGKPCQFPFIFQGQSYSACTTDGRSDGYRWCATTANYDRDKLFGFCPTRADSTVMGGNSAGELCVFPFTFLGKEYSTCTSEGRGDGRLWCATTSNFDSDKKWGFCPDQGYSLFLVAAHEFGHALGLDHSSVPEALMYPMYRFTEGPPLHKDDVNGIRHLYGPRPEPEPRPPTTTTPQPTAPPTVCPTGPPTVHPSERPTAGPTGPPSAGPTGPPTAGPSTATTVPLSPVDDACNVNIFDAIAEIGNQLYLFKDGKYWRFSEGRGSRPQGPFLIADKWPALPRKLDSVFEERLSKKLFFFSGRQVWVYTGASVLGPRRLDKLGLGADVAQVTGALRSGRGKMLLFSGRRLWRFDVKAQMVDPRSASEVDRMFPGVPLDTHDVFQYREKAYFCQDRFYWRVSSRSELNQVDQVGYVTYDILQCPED
72 kDa type IV collagenase (Homo sapiens), sequence (P08253 110-660 limits assumed): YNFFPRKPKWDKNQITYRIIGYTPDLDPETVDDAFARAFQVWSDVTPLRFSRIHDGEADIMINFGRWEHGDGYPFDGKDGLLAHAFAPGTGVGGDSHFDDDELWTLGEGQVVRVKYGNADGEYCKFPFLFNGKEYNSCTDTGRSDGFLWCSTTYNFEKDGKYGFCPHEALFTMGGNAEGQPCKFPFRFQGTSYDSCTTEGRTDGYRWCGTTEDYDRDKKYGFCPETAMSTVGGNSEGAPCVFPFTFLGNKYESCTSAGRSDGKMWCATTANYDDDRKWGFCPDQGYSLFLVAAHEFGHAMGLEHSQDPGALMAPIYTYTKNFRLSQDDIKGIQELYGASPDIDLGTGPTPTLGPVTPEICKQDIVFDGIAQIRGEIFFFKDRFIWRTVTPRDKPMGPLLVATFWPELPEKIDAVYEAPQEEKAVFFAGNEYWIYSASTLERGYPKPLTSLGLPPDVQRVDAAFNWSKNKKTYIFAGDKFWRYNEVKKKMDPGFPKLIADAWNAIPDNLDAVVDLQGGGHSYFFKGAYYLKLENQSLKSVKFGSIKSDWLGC
Stromelysin-1 (Homo sapiens), sequence (P08254 100-477 limits assumed): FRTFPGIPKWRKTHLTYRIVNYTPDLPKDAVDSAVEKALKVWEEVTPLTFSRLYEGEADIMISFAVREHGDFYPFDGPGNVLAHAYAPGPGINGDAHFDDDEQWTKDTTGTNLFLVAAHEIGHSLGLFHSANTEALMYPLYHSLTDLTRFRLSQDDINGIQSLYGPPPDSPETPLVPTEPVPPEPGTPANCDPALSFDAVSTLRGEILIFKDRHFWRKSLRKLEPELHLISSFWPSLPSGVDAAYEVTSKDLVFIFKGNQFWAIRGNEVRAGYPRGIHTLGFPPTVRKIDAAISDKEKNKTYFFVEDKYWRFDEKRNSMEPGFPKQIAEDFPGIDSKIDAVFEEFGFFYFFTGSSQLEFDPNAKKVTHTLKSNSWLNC
Macrophage metalloelastase (Homo sapiens), sequence (P39900 106-470 limits assumed): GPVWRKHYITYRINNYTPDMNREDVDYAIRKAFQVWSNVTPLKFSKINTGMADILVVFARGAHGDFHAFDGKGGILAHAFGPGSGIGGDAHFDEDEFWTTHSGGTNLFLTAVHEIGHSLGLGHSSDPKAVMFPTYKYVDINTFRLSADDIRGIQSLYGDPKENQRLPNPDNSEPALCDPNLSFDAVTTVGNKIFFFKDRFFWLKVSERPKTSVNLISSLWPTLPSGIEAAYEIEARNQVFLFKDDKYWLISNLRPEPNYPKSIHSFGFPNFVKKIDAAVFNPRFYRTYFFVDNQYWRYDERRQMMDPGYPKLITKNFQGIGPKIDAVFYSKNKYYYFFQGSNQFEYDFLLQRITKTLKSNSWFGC

The term IC50 denotes the midpoint of a concentration-inhibition curve. Take `COc1cc(-n2nc(C)c3c2OC(N)=C(C#N)C3c2ccccc2)c(Cl)c(Br)c1O` (stereo unspecified): on Collagenase 3 [1], the IC50 was > 40 µM.

As to `O=C(O)CCC(NS(=O)(=O)c1ccc(-c2ccccc2)cc1)C(=O)O` (stereo unspecified), at Collagenase 3 [1], the IC50 came out at 2.1 µM. The Activity in assay [2] is 2%; in assay [3], 2%; in assay [4], 63%; in assay [5], 14%; in assay [6] it was 7%; on Collagenase 3 [7], 4%. Further, in assay [8], the Activity is 25%.

For the molecule `COc1ccc(CSc2nc(C)cc(O)n2)cc1`, the Activity in assay [2] came to 72%; in assay [3] it was 80%; in assay [4] it was 97%; in assay [5], 66%; in assay [6] it was 47%; on Collagenase 3 [7] it was 25%. Moreover, the Activity in assay [8] worked out at 98%.

As for `Cc1nn(-c2ccccc2)c2sc(-c3nnc(S)o3)cc12`, the half-maximal inhibitory concentration (IC50) on Collagenase 3 [1] was determined as 0.9 µM. Moreover, the Activity in assay [2] amounted to 75%; in assay [3], 32%; in assay [4] it was 75%; in assay [5] it was 100%; in assay [6] it was 100%; at Collagenase 3 [7], 45%. In addition, in assay [8], the Activity worked out at 68%.

Take `CCN1C(=O)/C(=C2/Sc3ccccc3N2CCCS(=O)(=O)O)SC1=S`: the Activity in assay [2] is 94%; in assay [3] it was 100%; in assay [4], 90%; in assay [5], 14%; in assay [6], 80%; at Collagenase 3 [7] it was 4%. Moreover, the Activity in assay [8] amounted to 88%.

`C=CCN1C(=O)/C(=C2/Sc3ccccc3N2CCCS(=O)(=O)O)SC1=S`: the Activity in assay [2] came to 100%; in assay [3], 100%; in assay [4], 100%; in assay [5] it was 100%; in assay [6] it was 100%; on Collagenase 3 [7], 36%. Moreover, the Activity in assay [8] was 96%.

Turning to `CCOC(=O)/C(C#N)=C1/C=Nc2ccccc2N1`, on Collagenase 3 [1], the IC50 came out at 3.4 µM. In addition, the Activity in assay [2] stood at 100%; in assay [3], 80%; in assay [4] it was 96%; in assay [5], 99%; in assay [6], 100%; at Collagenase 3 [7], 62%. Besides, the Activity in assay [8] came out at 94%.

Take `O=C1NC(=O)C(CCc2ccncc2)(c2ccccc2)C(=O)N1`: the Activity in assay [2] stood at 1%; in assay [3] it was 8%; in assay [4] it was 87%; in assay [5] it was 3%; in assay [6], 17%; at Collagenase 3 [7], 14%. For the same molecule, the Activity in assay [8] amounted to 27%.

As to `COc1ccc(C2C(C(C)=O)=C(C)N=c3s/c(=C\c4cc(C)n(C)c4C)c(=O)n32)c(OC)c1` (stereo unspecified), on Collagenase 3 [1], the IC50 is > 40 µM.

With `O=C(CSCc1nc(O)n[nH]1)NCCOc1cccc(Oc2ccccc2)c1`, the Activity was found to be 33% in assay [2]; 34% in assay [3]; 96% in assay [4]; 27% in assay [5]; 19% in assay [6]; 35% at Collagenase 3 [7]. In addition, the Activity in assay [8] came to 85%.

For `O=C1NC(=O)C(CCc2ccncc2)(C2CCCCC2)C(=O)N1`, the Activity in assay [2] is 21%; in assay [3] it was 50%; in assay [4] it was 96%; in assay [5], 27%; in assay [6] it was 49%; on Collagenase 3 [7], 35%. Besides, in assay [8], the Activity came to 47%.

For the molecule `CCCCCCOc1ccc(C(CC(=O)O)C(N)=O)cc1` (stereo unspecified), the Activity in assay [2] turned out to be 0%; in assay [3] it was 10%; in assay [4], 43%; in assay [5] it was 0%; in assay [6], 0%; on Collagenase 3 [7] it was 15%. Besides, the Activity in assay [8] was 91%.

Turning to `CCOC(=O)C1CCCN(c2nc3ccccc3nc2C(C#N)C(=O)OCC)C1` (stereo unspecified), on Collagenase 3 [1], the 50% inhibitory concentration (IC50) was 13.3 µM.

`COc1cc(OC)cc(-c2nnc(Nc3nc4c(F)cccc4s3)o2)c1`: the Activity in assay [2] turned out to be 64%; in assay [3], 36%; in assay [4], 95%; in assay [5], 75%; in assay [6] it was 73%; on Collagenase 3 [7] it was 35%. Besides, the Activity in assay [8] was determined as 96%.

In the case of `COC(=O)c1ccc(CSc2nc(O)c3c(-c4cccs4)csc3n2)o1`, the Activity in assay [2] was determined as 92%; in assay [3] it was 94%; in assay [4] it was 92%; in assay [5] it was 100%; in assay [6] it was 100%; on Collagenase 3 [7], 42%. In addition, the Activity in assay [8] is 93%.

With `Oc1nc(SCc2ccc(Cl)cc2)nc2c1CCC2`, the IC50 at Collagenase 3 [1] came out at 10.3 µM.
